Experimental data published in ChEMBL document CHEMBL2040797, “Synthesis of benzimidazoles bearing oxadiazole nucleus as anticancer agents” (2012).

Tests used:
Assay type in all cases: functional
[1] = system: HCT-15; assay: Cytotoxicity against human HCT15 cells after 48 hrs by sulforhodamine B assay; details: HCT-15, 48 h
How it was run: (§1)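 NCI 60-panel screen. Cells were grown in RPMI 1640 with 5% FBS and L-glutamine and plated at 5000–40,000 cells/well according to doubling time. They were preincubated 24 h at 37 °C, 5% CO2, then exposed 48 h to five 10-fold dilutions. Adherent cells were fixed with cold TCA, final 10%; suspension cells were fixed after settling. Cells were stained with 0.4% SRB and read at 515 nm. Tz/C/Ti growth curves gave GI50, TGI and LC50.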

[2] = system: SW-620; assay: Growth inhibition of human SW620 cells at 10 uM after 48 hrs by sulforhodamine B assay; details: SW-620, 48 h, read-out: GI
How it was run: (§2)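 NCI-60 single-dose screen. Cells grown in RPMI 1640 with 5% FBS and L-glutamine, plated at 5000–40,000 cells/well by doubling time, and preincubated 24 h at 37 °C, 5% CO2. Compound stocks in DMSO, added at one concentration, then incubated 48 h. Adherent cells fixed with cold TCA (10% final), stained with 0.4% SRB, dye solubilized in 10 mM Tris base, A515 read. Reported as percent growth relative to untreated control.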

[3] = system: UACC-257; assay: Growth inhibition of human UACC257 cells at 10 uM after 48 hrs by sulforhodamine B assay; details: UACC-257, 48 h, read-out: GI; how it was run: as §2
[4] = system: SK-MEL-28; assay: Cytotoxicity against human SK-MEL-28 cells after 48 hrs by sulforhodamine B assay; details: SK-MEL-28, 48 h; how it was run: as §1
[5] = system: OVCAR-8; assay: Growth inhibition of human OVCAR8 cells at 10 uM after 48 hrs by sulforhodamine B assay; details: OVCAR-8, 48 h, read-out: GI
How it was run: (§3)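 NCI one-dose primary screen at 10 (printed mM) across the 60-line panel. Cells in RPMI 1640 with 5% FBS and 2 mM L-glutamine, plated at 5000–40,000 cells/well and incubated 24 h before dosing. Exposure 48 h at 37 °C, 5% CO2. Adherent cells were fixed with cold TCA, suspension cells fixed after settling. SRB stain, absorbance 515 nm. Reported as percent growth of treated cells relative to control.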

[6] = system: OVCAR-5; assay: Growth inhibition of human OVCAR5 cells at 10 uM after 48 hrs by sulforhodamine B assay; details: OVCAR-5, 48 h, read-out: GI; how it was run: as §3
[7] = system: ACHN; assay: Cytotoxicity against human ACHN cells after 48 hrs by sulforhodamine B assay; how it was run: as §1
[8] = Cytotoxicity against human Hs 578T cells after 48 hrs by sulforhodamine B assay; how it was run: as §1
[9] = system: MOLT-4; assay: Growth inhibition of human MOLT4 cells at 10 uM after 48 hrs by sulforhodamine B assay; details: MOLT-4, 48 h, read-out: GI; how it was run: as §3
[10] = system: BT-549; assay: Growth inhibition of human BT549 cells at 10 uM after 48 hrs by sulforhodamine B assay; details: BT-549, 48 h, read-out: GI; how it was run: as §3
[11] = system: SK-MEL-2; assay: Growth inhibition of human SK-MEL-2 cells at 10 uM after 48 hrs by sulforhodamine B assay; details: SK-MEL-2, 48 h, read-out: GI; how it was run: as §3
[12] = system: DU-145; assay: Growth inhibition of human DU145 cells at 10 uM after 48 hrs by sulforhodamine B assay; details: DU-145, 48 h, read-out: GI; how it was run: as §3
[13] = system: SK-MEL-5; assay: Cytotoxicity against human SK-MEL-5 cells after 48 hrs by sulforhodamine B assay; details: SK-MEL-5, 48 h; how it was run: as §1
[14] = system: NCI/ADR-RES; assay: Cytotoxicity against human NCI/ADR-RES cells after 48 hrs by sulforhodamine B assay; how it was run: as §1
[15] = system: CCRF-CEM; assay: Cytotoxicity against human CCRF-CEM cells after 48 hrs by sulforhodamine B assay; how it was run: as §1
[16] = system: UO-31; assay: Cytotoxicity against human UO31 cells after 48 hrs by sulforhodamine B assay; details: UO-31, 48 h
How it was run: (§4)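 NCI 60 panel five-dose screen. Cells in RPMI 1640 with 5% FBS and 2 mM L-glutamine, plated at 5000–40,000 cells/well and preincubated 24 h. Compounds were tested at five 10-fold concentrations (0.01–100) for 48 h at 37 °C, 5% CO2. Cells were fixed with TCA and stained with SRB, absorbance 515 nm. GI50, TGI and LC50 were taken from % growth curves against time-zero and control.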

[17] = system: SN12C; assay: Growth inhibition of human SN12C cells at 10 uM after 48 hrs by sulforhodamine B assay; details: read-out: GI; how it was run: as §2
[18] = system: KM12; assay: Growth inhibition of human KM12 cells at 10 uM after 48 hrs by sulforhodamine B assay; details: KM12, 48 h, read-out: GI; how it was run: as §3
[19] = system: SF-539; assay: Cytotoxicity against human SF539 cells after 48 hrs by sulforhodamine B assay; details: SF-539, 48 h; how it was run: as §1
[20] = system: A549; assay: Growth inhibition of human A549 cells at 10 uM after 48 hrs by sulforhodamine B assay; details: A549, 48 h, read-out: GI; how it was run: as §3
[21] = system: RPMI-8226; assay: Cytotoxicity against human RPMI8226 cells after 48 hrs by sulforhodamine B assay; details: RPMI-8226, 48 h; how it was run: as §1
[22] = system: OVCAR-3; assay: Cytotoxicity against human OVCAR3 cells after 48 hrs by sulforhodamine B assay; details: OVCAR-3, 48 h; how it was run: as §1
[23] = system: Malme-3M; assay: Cytotoxicity against human MALME-3M cells after 48 hrs by sulforhodamine B assay; how it was run: as §1
[24] = system: NCI/ADR-RES; assay: Growth inhibition of human NCI/ADR-RES cells at 10 uM after 48 hrs by sulforhodamine B assay; details: read-out: GI; how it was run: as §3
[25] = system: SF-295; assay: Growth inhibition of human SF295 cells at 10 uM after 48 hrs by sulforhodamine B assay; details: SF-295, 48 h, read-out: GI; how it was run: as §3
[26] = system: SK-OV-3; assay: Cytotoxicity against human SKOV3 cells after 48 hrs by sulforhodamine B assay; details: SK-OV-3, 48 h; how it was run: as §1
[27] = system: UACC-62; assay: Cytotoxicity against human UACC62 cells after 48 hrs by sulforhodamine B assay; details: UACC-62, 48 h; how it was run: as §4
[28] = system: UACC-62; assay: Growth inhibition of human UACC62 cells at 10 uM after 48 hrs by sulforhodamine B assay; details: UACC-62, 48 h, read-out: GI; how it was run: as §2
[29] = read-out: LC50 (the source's name)

Structure (SMILES): O=C(CCc1nnc(-c2ccc(Cl)cc2Cl)o1)c1nc2ccccc2[nH]1
- GI50 [1]: 5.13 µM
- TGI [1]: 48.6 µM
- CC50 [1, 29]: 100 µM
- inhibition of growth at 10 µM [2]: 64.2%
- inhibition of growth at 10 µM [3]: 21.4%
- GI50 [4]: 12.7 µM
- TGI [4]: 42.7 µM
- CC50 [4, 29]: 100 µM
- inhibition of growth at 10 µM [5]: 42.8%
- inhibition of growth at 10 µM [6]: 18.9%
- GI50 [7]: 11.9 µM
- TGI [7]: 100 µM
- CC50 [7, 29]: 100 µM
- GI50 [8]: 9.71 µM
- TGI [8]: 93.9 µM
- CC50 [8, 29]: 100 µM
- inhibition of growth at 10 µM [9]: 79.3%
- inhibition of growth at 10 µM [10]: 43.6%
- inhibition of growth at 10 µM [11]: 40.6%
- inhibition of growth at 10 µM [12]: 17.8%
- GI50 [13]: 2.88 µM
- TGI [13]: 14.9 µM
- CC50 [13, 29]: 64.6 µM
- GI50 [14]: 5.4 µM
- TGI [14]: 100 µM
- CC50 [14, 29]: 100 µM
- GI50 [15]: 4.86 µM
- TGI [15]: 66 µM
- CC50 [15, 29]: 100 µM
- GI50 [16]: 6.71 µM
- TGI [16]: 32.9 µM
- CC50 [16, 29]: 100 µM
- inhibition of growth at 10 µM [17]: 38.8%
- inhibition of growth at 10 µM [18]: 71.3%
- GI50 [19]: 10.5 µM
- TGI [19]: 39.6 µM
- CC50 [19, 29]: 100 µM
- inhibition of growth at 10 µM [20]: 30.3%
- GI50 [21]: 3.61 µM
- TGI [21]: 23.3 µM
- CC50 [21, 29]: 100 µM
- GI50 [22]: 5.63 µM
- TGI [22]: 24.8 µM
- CC50 [22, 29]: 90.7 µM
- GI50 [23]: 13 µM
- TGI [23]: 52.6 µM
- CC50 [23, 29]: 100 µM
- inhibition of growth at 10 µM [24]: 36.7%
- inhibition of growth at 10 µM [25]: 40.5%
- GI50 [26]: 4.6 µM
- TGI [26]: 30.5 µM
- CC50 [26, 29]: 100 µM
- GI50 [27]: 3.34 µM
- TGI [27]: 27.8 µM
- CC50 [27, 29]: 100 µM
- inhibition of growth at 10 µM [28]: 57.7%
